# A3G deaminase = APOBEC3G (human) deaminase inhibition. recombinant A3G, ssDNA deamination FAM/TAMRA fluorescence. Q9HC16. hit rate 0.28% among 330,000. inhibition, % at 20 µM;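 active = inhibition of at least 40% at 20 µM, with no more than 30% in the related APOBEC3A deaminase screen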;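 also: plate controls were DMSO wells with A3G for no effect and wells lacking A3G enzyme for full effect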
# Target sequence (Q9HC16 whole entry, looked up): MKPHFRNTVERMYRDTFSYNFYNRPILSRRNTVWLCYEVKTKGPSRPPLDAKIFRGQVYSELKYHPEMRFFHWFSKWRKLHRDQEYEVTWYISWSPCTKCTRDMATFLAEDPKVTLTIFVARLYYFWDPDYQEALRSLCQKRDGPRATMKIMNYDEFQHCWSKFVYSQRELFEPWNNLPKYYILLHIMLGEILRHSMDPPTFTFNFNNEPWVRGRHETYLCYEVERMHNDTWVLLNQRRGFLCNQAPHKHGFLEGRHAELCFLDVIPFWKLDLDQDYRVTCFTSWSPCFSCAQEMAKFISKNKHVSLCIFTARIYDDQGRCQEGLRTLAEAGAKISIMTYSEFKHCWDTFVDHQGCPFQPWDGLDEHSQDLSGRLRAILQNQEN
# ASAP1 inh = ASAP1 ArfGAP inhibition; inhibition, % at 16.5 µM; hit rate 0.19% among 360,000; ASAP1-stimulated ARF1 GTP hydrolysis, GDP FP detection; in the data active = inhibition above about 25%;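 also: 0% = vehicle with enzyme and substrate and 100% = no enzyme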
# SUMO Mot1 rescue = SUMOylation pathway inhibition by Mot1-301 growth rescue | S. cerevisiae Mot1-301 growth rescue, ATP luminescence, 38.5C; percent above DMSO median, 100 means doubled | growth rescue, % at 18.8 µM | hit rate 1% among 320,000 | AID 2716;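 active = every valid replicate shows activation above 250% relative to neutral control wells; inactive = the rest, any valid replicate at or below 250%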;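 also: OY570 slx delta 5 strain wells were the positive control but not used for scaling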
# ARFGAP1 inhibitor = inhibits rat ARF GTPase activating protein 1. Arfgap1-stimulated ARF1 GTP hydrolysis, GDP FP detection. inhibition, % at 16.5 µM. hit rate 0.26% among 360,000. AID 651572;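 active = inhibition above a per-plate limit, mean inhibition of low control wells plus 3 SD, cut at about 25% in these data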;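 also: 0% = DMSO wells with enzyme and 100% = wells lacking Arfgap1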
#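 System: truncated rat Arfgap1 GAP domain / Medium: HEPES-based buffer, pH 7.5 / Also added: N-terminally truncated human ARF1-GTP substrate / Incubation: enzyme reaction 120 min at 25 °C after 20 min preincubation / Measured by: FP of antibody-bound GDP Alexa 633 tracer, ex 620/em 688 nm / Replicates: singlicate, each compound tested once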
# A3A deaminase = blocks human APOBEC3A ssDNA deamination; P31941; AID 493011; recombinant A3A, FAM/TAMRA ssDNA deamination fluorescence; inhibition, % at 20 µM; hit rate 0.41% among 330,000;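 active = at least 40% inhibition at 20 µM here, with at most 30% in a related deaminase screen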;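 also: plate controls were A3A with DMSO for no effect and wells lacking A3A enzyme for full effect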
# C2C12 statin = suppression of simvastatin myotoxicity; C2C12 myotubes + simvastatin, ATP luminescence, 48 h; scaled: DMSO 0, geranylgeraniol control 100; rescue of ATP level, % at 7.49 µM; hit rate 0.78% among 330,000;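 active = mean ATP rescue above about 67%, or every replicate alone reaching that limit, limit read from the data, passing the limit was not always enough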;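 also: myotubes were challenged with 10 µM simvastatin during compound exposure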
# Yeast Mot1 SUMO = yeast SUMO pathway inhibition in dose response; shares compounds with SUMO Mot1 rescue; S. cerevisiae Mot1-301 galactose growth, ATP luminescence, 24 h; -100 = growth of slx-deleted rescue strain; growth activity, percent, % at 42 µM; 2,300 tested, under 10 active; AID 493004;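 active = Signal drops as the depositor expects, and the fitted half-maximal dose is no more than ten times the top valid tested dose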;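 also: more negative values mean stronger growth rescue toward the control strain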
# The depositor's hits bear a star; · = not tested or not shown; + = active, no number. Only some compounds are listed: those with a hit (about 2.1% of all), similar ones and a draw of the others.
SMILES,A3G deaminase,ASAP1 inh,SUMO Mot1 rescue,ARFGAP1 inhibitor,A3A deaminase,C2C12 statin,Yeast Mot1 SUMO
Cc1nc2ccccc2c(C)c1CC(=O)N(CC(C)C)c1c(N)n(Cc2ccccc2)c(=O)[nH]c1=O,-2,-9,-7,-4,0,-5,·
CC(C)(C)c1ccc(C(=O)NC(=S)NNC(=O)COc2ccccc2)cc1,-5,-11,-30,-7,-3,-5,·
O=C(Nc1ccc(S(=O)(=O)NC2=NCCCCC2)cc1)c1cccs1,-3,-9,-1,-7,3,33,·
CCS(=O)(=O)c1ccc(-c2csc(-c3ccccc3Cl)n2)c(Cl)c1Cl,-6,2,-15,12,3,-4,·
COc1ccc(S(=O)(=O)N(C)C[C@H]2OCCCC[C@H](C)Oc3ccc(NC(=O)Nc4c(C)noc4C)cc3C(=O)N([C@H](C)CO)C[C@H]2C)cc1,·,·,·,·,·,-13,·
CSc1ncc2ncn(C3OC(CO)C(O)C3O)c2n1 (stereo not given),-6,3,+,-4,-5,-7,1
C/C(CC(=O)Nc1cccc(Cl)c1Cl)=N\NC(=O)c1ccccc1C,-6,-6,452*,-4,-3,·,0
COc1cc2c(cc1OC)C(c1ccccc1C)CC(=O)N2 (stereo not given),0,18,732*,10,0,14,0
CCn1cc(C(=O)NCc2ccccn2)c(=O)c2cc(F)c(N3CCN(C)CC3)cc21,16,-3,388*,-7,-1,·,0
Cc1cc(NC(=O)CSc2ncn(-c3ccccc3)n2)no1,-3,11,925*,3,2,-2,0
CCOC(=O)c1c(C)sc2c1N(C(=O)CN(CC)CC)c1ccccc1S2,-3,1,-16,10,2,·,·
CCOC(=O)C1=C(C)Nc2ncnn2C1/C=C/c1ccccc1 (stereo not given),3,10,613*,-6,9,-20,0
COc1ccccc1N(CC(=O)NCC1CCCO1)C(=O)CCC(=O)Nc1cc(C)on1 (stereo not given),-4,-8,752*,0,-4,4,0
Cc1ccc(S(=O)(=O)Cc2ccc(C(=O)N3CCN(c4ccccn4)CC3)o2)cc1,-4,14,537*,-7,5,1,0
CNC[C@H]1Oc2c(NC(=O)Nc3ccc(C(F)(F)F)cc3)cccc2C(=O)N([C@@H](C)CO)C[C@H]1C,·,·,·,·,·,-58,·
Cc1ccc(Sc2c(O)c3ccccc3n(C)c2=O)cc1,·,8,·,0,·,-2,·
O=C(NCc1ccco1)C1CC(=O)N(c2ccc(Cl)cc2)C1 (stereo not given),-4,-6,648*,-6,2,·,-1
C[C@H](CO)N1C[C@H](C)[C@H](CN(C)C)Oc2cc(-c3cccnc3)ccc2S1(=O)=O,·,·,·,·,·,-4,·
CO[C@H]1CN(C)C(=O)c2cc(NC(=O)NC3CCCCC3)ccc2OC[C@@H](C)N(C(C)=O)C[C@H]1C,·,·,·,·,·,14,·
Cc1cc2c3c(c1)C(C)(c1ccccc1)CC(C)(C)N3C(=O)C21C(C#N)=C(N)OC2=C1C(=O)CC(C)(C)C2 (stereo not given),-1,-2,-25,1,2,35,·
COC(=O)C[C@@H]1CC[C@H]2[C@H](COc3ccc(NC(=O)C4CCOCC4)cc3C(=O)N2C)O1,·,·,·,·,·,-9,·
O=C(NCC1CC1)[C@H]1[C@H](CO)[C@H]2Cn3c(ccc(-c4ccccc4F)c3=O)[C@@H]1N2Cc1cccnc1,·,·,·,·,·,9,·
C[C@H]1CN([C@@H](C)CO)C(=O)c2cc(NC(=O)CCCN(C)C)ccc2O[C@@H]1CN(C)Cc1ccc(Oc2ccccc2)cc1,·,·,·,·,·,-16,·
NC(=O)c1ccccc1NC(=O)c1ccc2c(c1)OCO2,4,-10,700*,-2,-8,-24,-1
O=C(CCNC(=O)c1ccccc1)Nc1cccnc1,-11,1,455*,-5,1,0,1
Cc1ccc(NC2=CC(=O)CC(C)(C)C2)cc1F,-1,5,652,-3,-1,5,·
CS(=O)(=O)c1ccc(Cl)c(C(=O)O)c1,-8,-2,608*,0,-7,21,0
CC(=O)N1[C@@H](CO)[C@@H]2c3ccccc3N(S(=O)(=O)c3ccc(F)cc3)C[C@@H]21,·,·,·,·,·,16,·

# Assay outcomes as filed in PubChem BioAssay.
